Screens from PubChem.
Biofilm kill mix = mixtures killing C. albicans biofilm; hit rate 0.02% among 120,000; C. albicans biofilm persisters + clotrimazole, fluorescence viability; primary screen in compound mixtures of four per well; AID 1242; inhibition, % at 7.6 µM;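 active = inhibition above 30.3% in the primary screen of four-compound pools, then above 30% when the compound was retested; inconclusive = passed the primary limit but could not be retested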;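 note: compounds exposed to preformed 24 h biofilms for 48 h; 0% = untreated biofilm control and 100% = clotrimazole plus chlorhexidine kill blank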
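Probe or stimulus – Clotrimazole 50 µg/mL co-treatment · System – C. albicans biofilms · Schedule – 24 h biofilm formation, then 48 h compound exposure, 37 °C · Evaluation – percent inhibition of biofilm viability · Technique – 2-h Alamar Blue fluorescence, 535/590 nm excitation/emission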
Pf gametocyte = inhibitors of late stage P. falciparum gametocyte viability; P. falciparum stage V gametocytes, ATP luminescence, 24 h; inhibition, % at 10.9 µM; hit rate 0.065% among 150,000;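 active = inhibition above the mean plus 3 SD of compounds within the control limits, set per campaign, cut at about 38% in these data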;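 note: 0% = DMSO wells and 100% = medium only without gametocytes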
ROMK primary = modulators of human ROMK potassium channel | P48048 | Tet-inducible ROMK, thallium flux fluorescence; actives lie on both sides | B-score at 10 µM | hit rate 2% among 130,000 | AID 1918;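 active = signal ratio slope over the read window, or its plate-corrected B-score, at least 3 SD from the plate mean, either direction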;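 note: B-score of the F/F0 ratio slope over 7 to 12 s after thallium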
Target sequence (P48048 whole entry, looked up): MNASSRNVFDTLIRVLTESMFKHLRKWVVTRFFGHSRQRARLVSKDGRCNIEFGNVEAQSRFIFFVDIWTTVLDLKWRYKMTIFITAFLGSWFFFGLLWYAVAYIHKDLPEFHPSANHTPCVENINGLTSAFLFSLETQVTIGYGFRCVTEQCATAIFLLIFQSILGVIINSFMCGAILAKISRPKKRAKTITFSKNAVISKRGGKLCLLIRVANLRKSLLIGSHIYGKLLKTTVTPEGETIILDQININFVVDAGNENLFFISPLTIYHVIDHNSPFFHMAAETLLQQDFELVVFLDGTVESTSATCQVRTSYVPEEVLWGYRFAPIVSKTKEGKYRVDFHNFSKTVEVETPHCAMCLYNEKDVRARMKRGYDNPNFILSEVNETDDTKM
ROMK hit retest = retested hit modulating human ROMK potassium channel; shares compounds with ROMK primary; ROMK thallium flux, fluorescence ratio; stronger effect = lower value; normalized thallium flux (F/F0 slope) at 10 µM; hit rate 54% among 3,000;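 active = Flux at 10 µM at least 3 SD below or above vehicle control mean in one or both replicates; inconclusive = no clear call, values can overlap the other calls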
Active calls of the source: *; ? = inconclusive; · = not tested or not shown. The sample as a whole holds a higher share of hits than the screen did.

SMILES | Biofilm kill mix | Pf gametocyte | ROMK primary | ROMK hit retest
O=C(NC1=NN(c2ccccc2)CC1)Nc1ccccc1F | 14 | -31 | 0.48 | ·
Cc1cc(/C=N/NC(=O)c2ccc(O)cc2)c(C)n1CC(C)C | 7 | -13 | · | ·
C=CCCC(=O)NC1CCCc2c1cnn2-c1ccccc1F (centres undefined) | · | -22 | · | ·
NC(=S)N/N=C/c1c(O)c(Br)cc2oc3c(c12)CCCC3 | 18 | 11 | · | ·
Clc1ccccc1-c1nnc2sc(-c3ccccn3)nn12 | 5 | -13 | · | 0.079
O=C(Nc1ncccn1)c1cc([N+](=O)[O-])cc([N+](=O)[O-])c1 | 17 | -30 | -0.64 | ·
O=C(Cc1ccc(-n2cccc2)cc1)NCc1cccs1 | · | 29 | 3.4* | ?
S=C1NC[C@H](Cc2ccccc2)N1CCc1cccc2ccccc12 | 13 | 20 | · | ·
COc1ccc(NC(=O)Nc2cccc3c2O[C@@H](CN(C)CC2CCCCC2)[C@@H](C)CN([C@H](C)CO)C3=O)cc1 | · | -16 | · | ·
COc1ccccc1NC(=O)CSc1nnc(COc2ccccc2OC)n1C | 5 | -8 | -0.016 | ·
COc1ccc(-c2nnc(N3CCCCC3)c3ccccc23)cc1 | · | · | -0.72 | ·
CCOc1ccc2ncc(S(=O)(=O)c3ccccc3)c(N3CCN(c4ccc(OC)cc4)CC3)c2c1 | 11 | 3 | · | ·
CCCNC(=O)[C@H](C)NC(=O)c1ccc(Br)cc1 | 15 | 25 | 0.35 | ·
Cc1cccc(NC(=O)Cn2c(=O)n(CCc3c[nH]c4ccccc34)c(=O)c3cccnc32)c1 | 7 | · | 0.97 | ·
Cc1cc(-c2ccccc2)nc2cc(C(=O)OC(C)C)nn12 | · | -7 | · | ·
O=C(/C=C/c1ccccc1)N1CCN(S(=O)(=O)c2ccc(F)cc2)CC1 | 10 | 18 | -0.25 | ·
COc1cc(/C=N/NC(=O)c2ccc(CSc3nc4ccccc4[nH]3)cc2)ccc1O | 12 | 5 | 0.84 | ·
O=C1/C(=C\Nc2ccc(Cl)cc2)CCN1c1ncccn1 | · | 0 | · | ·
CC(=O)c1ccc(NC(=S)N2c3ccccc3CC2C)cc1 (centres undefined) | 10 | · | · | ·
OC(CN1CCN(c2ccccc2)CC1)Cn1c2ccccc2c2ccccc21 (centres undefined) | · | -9 | 0.084 | ·
COc1ccc(CCNC(=O)C2CCN(Cc3nc(-c4ccccc4F)oc3C)CC2)cc1OC | · | 13 | -1.6 | ·
CCOC(=O)C1=C(Cc2ccc(C)cc2)C(=O)c2ccccc2C1=O | · | · | -5.1* | 0.054*
Cc1ccc2c(c1)nnn2C1CCN(C(=O)NCc2ccccc2)CC1 | 17 | · | -0.045 | ·
C#CCN(C(=O)Nc1ccccc1)c1ccccc1 | 7 | 2 | 0.13 | ·
COc1ccc(N2CCN(c3c(S(=O)(=O)c4ccccc4)cnc4ccc(OC)cc34)CC2)cc1 | 20 | 11 | · | ?
SMILES | Biofilm kill mix | Pf gametocyte | ROMK primary | ROMK hit retest
O=C(COc1ccc2ccccc2c1)Nc1nccs1 | 26 | -8 | -0.94 | ·
Cc1ccc(Cl)cc1N1CCN(S(=O)(=O)c2cccc(S(=O)(=O)N3CCCC3)c2)CC1 | · | -39 | -3.3* | 0.07
COC(=O)c1c(NC(=O)CCC(=O)O)sc(Cc2ccccc2)c1C | 24 | 9 | 1.5 | ·
CC(C)c1ccc(C2/C(=C(/O)c3ccc(F)cc3)C(=O)C(=O)N2CCCN2CCOCC2)cc1 (centres undefined) | · | -9 | · | ·
CCN(C(=O)C(=O)c1c[nH]c2ccccc12)c1ccccc1 | · | 7 | · | ·
O=C(Nc1cc(Cl)cc(Cl)c1)C1CCCC1 | · | -17 | · | ·
CC(C)(C)OC(=O)C(Cl)(C(=O)OC(C)(C)C)c1ccc2nnnn2n1 | 37 | -2 | -3.6 | 0.064*
CCCCNC(=O)NS(=O)(=O)c1ccc(NC(=O)C(NC(N)=O)C(C)CC)cc1 (centres undefined) | 17 | 17 | · | ·
Cc1ccc(N2C(=O)[C@@H]3[C@H](C2=O)[C@H]2C=C(C(=O)c4ccccc4)C=CN2[C@@H]3C(=O)c2ccc(Cl)cc2)cc1 | 10 | 4 | · | 0.077
CCOC(=O)CS(=O)(=O)c1ccc2ccccc2c1 | · | · | -0.04 | ·
CCN(CC)C(=O)CSc1nc2ccccc2c(=O)n1CC1CCCCC1 | · | · | -2.4 | 0.061*
O=C(NCC(O)CO)c1csc(Nc2cccc3ccccc23)n1 (centres undefined) | · | 20 | · | ·
CCOc1ccc(Br)cc1C1=CC(=O)C[C@H](c2ccc(OC)cc2)C1 | · | -1 | · | ·
CC(=O)Nc1ccc(C(=O)OCC(=O)Nc2ccccc2Sc2ccccc2)cc1 | 11 | -19 | -0.11 | ·
COc1ccccc1-n1cc(C(=O)NCC(=O)NCc2ccc(F)cc2)c2ccccc2c1=O | 30 | 6 | 3.1* | 0.085
CCCn1c(NC(=O)c2ccc(C)cc2)nc2ccccc21 | · | -26 | 0.34 | ·
Cc1nc(SCC(=O)N2CCCCCC2)c2c(=O)n(C)c(=O)n(CC(C)C)c2n1 | · | -17 | · | ·
O=C(Cn1c(=O)n(CCc2c[nH]c3ccccc23)c(=O)c2cccnc21)Nc1ccccc1F | 17 | · | 2.8* | 0.078
COc1ccc(/C=C2\NC(=O)C(C=NCc3ccccc3)=C2O)cc1 | 7 | -13 | · | ·
Cc1ccc(C2=NN(C(=O)CCCC(=O)O)C(c3ccc4c(c3)OCO4)C2)cc1 (centres undefined) | · | -22 | · | ·
Clc1ccc(-c2c[n+](Cc3ccc(Cl)cc3Cl)c3n2CCCCC3)cc1 | 12 | -13 | · | 0.055*
O=C1C=C(c2cccc(CO)c2)C[C@@H](c2ccc3c(c2)OCO3)C1 | · | 2 | · | ·
CCC(C)NCCCOc1ccc(Cl)cc1C(C)(C)C (centres undefined) | 20 | 1 | 0.23 | ·
CCOc1ccccc1OCC(=O)NC1CCCCC1 | · | -2 | 0.019 | ·
C[C@@]12C(=O)N(CC3CCCO3)CC(=O)N1[C@H]1c3ccccc3OC[C@@H]1[C@@H]2c1ccccc1 (some centres undefined) | · | 22 | · | ·
SMILES | Biofilm kill mix | Pf gametocyte | ROMK primary | ROMK hit retest
OCC[C@@H]1C[C@@H](O)[C@H](O)[C@]2(Cc3ccccc3CCO2)O1 | · | -12 | · | ·
COc1cc(CNCCN2CCOCC2)ccc1OCc1ccc(Cl)cc1Cl | · | · | · | 0.055*
N#CC1=C(N)C(C#N)(C#N)C(c2cccnc2)C2CN(C(=O)OCc3ccccc3)CC=C12 (centres undefined) | 7 | · | · | ·
O=C(CSc1nnnn1C1CC2CCC1C2)Nc1ccnc2ccccc12 (centres undefined) | · | 5 | · | ?
Cc1noc(C)c1S(=O)(=O)N(C)C[C@H]1Oc2ccc(NC(=O)Cc3ccccc3)cc2C(=O)N([C@H](C)CO)C[C@@H]1C | · | 0 | · | ·
Cc1cc(Nc2cccc(Br)c2)c2ccccc2n1 | · | -47 | · | ·
O=S(=O)(c1ccc(Cl)cc1)N1CCN(S(=O)(=O)N2CCCCCC2)CC1 | 0 | · | -0.73 | ·
Cc1ccc(S(=O)(=O)O/N=C2\CCCc3ccccc32)cc1 | · | 3 | 0.69 | ·
C#CCOCCOCCOCCNc1nc(N2CCN(C(=O)C([C@@H](C)CC)n3cc(C(N)Cc4ccc(O)cc4)nn3)CC2)nc(N2CCN(C(=O)[C@H](CCC(=O)O)n3cc(C(N)Cc4ccc(O)cc4)nn3)CC2)n1 (some centres undefined) | 20 | · | · | ·
O=C(COc1ccccc1)Nc1nccs1 | -10 | -18 | 3* | 0.077
CCC(=O)N1CCc2cc(S(=O)(=O)CCC(=O)Nc3nc(C)cs3)ccc21 | · | · | 1.3 | ·
O=C(c1ccc(F)cc1)C1CCN(C(=O)c2ccccc2F)CC1 | · | 15 | · | ·
COc1ccc(C2(O)CCN(CCCCOc3ccccc3)CC2)cc1 | · | -2 | -4.6* | 0.061*
COc1ccc(C(=O)CCC(=O)O)c(C)c1 | · | · | 4.3* | 0.083
